Assay results taken from article PMC3086613 (Theranostics, 2011).

Legend:
PC-3 cells [1] = assay: Cell washout; format: cell-based, human; conditions: 37 °C, serum-free medium devoid of radioactivity
How it was run: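 PC-3 cells were seeded at 1 × 10^5 per well overnight, PBS-rinsed, then loaded with ~0.5 μCi/well radiotracer in triplicate for 2 h at 37 °C. After a PBS wash they were re-incubated in serum-free medium. At 0, 15, 30, 60 and 120 min, cells were PBS-washed and lysed in 0.1 M NaOH. Retained activity was gamma-counted as percent added radioactivity.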

PC-3 cells [2] = assay: Cell uptake of 18F-labeled BBN peptides; format: cell-based, human; conditions: for PC-3 cell uptake peak value (percent added radioactivity): 37 °C, 15 min, n = 3, mean ± SD; for Cell uptake at 37 °C versus 4 °C: PC-3 cells
How it was run: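 PC-3 cells (F-12K, 10% FBS, 37 °C, 5% CO2) were seeded at 1 × 10^5 per well overnight, washed three times with PBS, and given ~0.5 μCi/well radiotracer in triplicate at 37 °C. At 15, 30, 60 and 120 min, cells were rinsed with PBS and lysed with 0.1 M NaOH. Lysate activity was gamma-counted and expressed as percent added radioactivity.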

[3] = system: PC-3 tumor-bearing nude mice; assay: Small animal microPET imaging, ROI-derived radioactivity accumulation; format: in vivo; conditions: 3.7 MBq i.v.; PC-3 tumor-bearing mice; n = 3/group
How it was run: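 Male athymic nude mice carried PC-3 xenografts (5 × 10^6 cells s.c., front flank; 100–300 mm3 after 3–4 weeks). Under isoflurane, ~3.7 MBq (100 μCi) radiotracer was given via tail vein. Five-minute static scans were taken at 30 min, 1 h and 2 h (2D OSEM, no attenuation or scatter correction). ROIs on decay-corrected coronal images gave %ID/g, assuming 1 g/mL; n = 3/group.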

Substance	Washout rate from PC-3 cells (PC-3 cells [1])	PC-3 cell uptake peak value (percent added radioactivity) (PC-3 cells [2]) [%]	Cell uptake at 37 °C versus 4 °C (PC-3 cells [2])	Activity accumulation in non-target organs on PET images (in words) [3]	Tumor uptake on PET images (in words) [3]
18F-FP- GGGRDN-FQWAVGHLM-NHEt [^18F-FP-MATBBN]	Much faster washout rate	0.3 ± 0.07	no significant difference	–	–
18F-FP- GGGRDN-QWAVGHLM-NH2 [^18F-FP-MAGBBN]	slower washout	1.2 ± 0.07	2 fold	–	–
18F-FP-Aca-QWAVGHLM-NH2 [^18F-FP-AGBBN]	–	–	–	very high liver, bile and intestinal uptake	some tumor accumulation
18F-FP-FQWAVGHL-NHEt [^18F-FP-ATBBN]	–	–	–	rapid and prominent activity accumulation in the liver and intestines	almost no tumor uptake
